Shown are actives, neighbours in structure and some others; about 0.55% of the full set was active somewhere.
TRPML3 agonist – human TRPML3 channel agonists, primary screen, cell-based, HEK293 TRPML3-YFP, Fluo-8 calcium fluorescence, 3 µM | Mucolipin-3 (Homo sapiens), Q8TDD5 | 100% = the carbachol control signal | activation, % at 3 µM | actives 0.29% (n = 220,000) | AID 1448, 2008;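 active = activation above its plate's cutoff, the mean activation of the plate's test wells plus 3 SD, cut at about 12% in these data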
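Test system: TRPML3-YFP stable HEK293 cells. Doses: single point at 3 µM. Incubation: dye loading 1 h 37 °C then 30 min ambient, 125 s read. Signal: Fluo-8 calcium dye fluorescence, ex 470-495, em 515-575 nm. Measure: percent activation from peak-to-basal fluorescence ratio, scaled between DMSO and carbachol.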
OXTR agonist – human OXTR agonists, primary screen, fluorescence, CHO-OTR cells, Fluo-8 calcium; activation, % at 3 µM; actives 0.32% (n = 320,000); AID 2435, 2010; Fluo-8 calcium fluorescence; normalized: DMSO 0%, oxytocin 100%;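 active = activation above the mean of all tested compounds plus 3 SD, cutoff set per screening run, cut at about 20% in these data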;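 also: peak over basal fluorescence ratio from a 100 s FLIPR kinetic read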
OXTR potentiator – human OXTR potentiators, primary screen, fluorescence, CHO-OTR cells, Fluo-8 calcium. Oxytocin receptor (Homo sapiens), P30559. Fluo-8 calcium fluorescence, potentiator mode; 0% = oxytocin EC15, 100% = EC100. activation, % at 3 µM. actives 0.061% (n = 320,000). AID 2445, 2010;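 active = activation above that plate's cutoff, the mean activation of tested compounds plus 3 SD, cut at about 6.6% in these data, passing the limit was not always enough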
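Material: human OTR in CHO cells. Compound: 3.0 µM, one dose. Timing: compound 6 min at room temperature before oxytocin, 100 s read. Evaluation: % activation of max/min ratio relative to oxytocin controls. Replication: single well per compound, singlicate. Signal: Fluo-8 calcium dye fluorescence.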
V1aR counter – agonists of human V1a receptor, primary screen, counter-screen for OXTR agonist project, fluorescence, CHO-V1R cells. actives 0.25% (n = 320,000). activation, % at 3 µM. Fluo-8 calcium fluorescence, agonist mode; 0% DMSO, 100% 3 nM vasopressin. Vasopressin V1a receptor (Homo sapiens), P37288;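 active = activation above the mean activation of all tested compounds plus 3 SD, per screening run, cut at about 20% in these data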;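 also: signal is peak over basal fluorescence ratio across a 100 second FLIPR read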
Target sequence (P37288 whole entry, looked up): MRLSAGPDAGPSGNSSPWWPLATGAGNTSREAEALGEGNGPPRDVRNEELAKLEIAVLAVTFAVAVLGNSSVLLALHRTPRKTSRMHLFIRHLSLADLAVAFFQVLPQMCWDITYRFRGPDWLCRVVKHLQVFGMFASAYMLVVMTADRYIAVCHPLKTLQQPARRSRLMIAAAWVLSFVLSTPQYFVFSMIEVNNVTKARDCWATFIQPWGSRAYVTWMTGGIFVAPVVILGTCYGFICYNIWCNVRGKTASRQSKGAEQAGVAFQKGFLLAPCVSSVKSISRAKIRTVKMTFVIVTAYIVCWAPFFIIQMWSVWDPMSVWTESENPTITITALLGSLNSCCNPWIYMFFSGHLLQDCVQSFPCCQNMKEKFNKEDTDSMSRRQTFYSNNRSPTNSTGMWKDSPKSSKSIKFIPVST
TRPN1 ag – zebrafish TRPN1 channel agonists, primary screen, cell-based, HEK293, calcium fluorescence. activation, % at 3 µM. transient receptor potential cation channel N1 (TRPN1/NompC), Danio rerio. AID 1424, 2008. HEK293 zebrafish TRPN1-YFP, Fluo-8 calcium fluorescence; 100% = response to 87 µM carbachol. actives 0.18% (n = 220,000);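 active = activation above its plate's cutoff, the mean activation of test wells on that plate plus 3 SD, cut at about 19% in these data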
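Material: zebrafish TRPN1-YFP in HEK293 cells. Doses: one dose of 3 µM, 0.3% DMSO. Incubation: dye 1 h 37 °C plus 30 min RT. Measured by: intracellular calcium fluorescence with Fluo-8.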
Of the large screens only hits and unclear results are named; the others gave an inactive call.

CCCN1C(=O)c2cccc3c(N4CCCCC4)ccc(c23)C1=O	TRPN1 ag 23
O=C(NC(=O)c1cnccc1C(F)(F)F)Nc1ccccc1	none
C=CCn1c(SCC(=O)N2CCCC2=O)nc2sc(CC)cc2c1=O	OXTR agonist 38, V1aR counter 40 (no result: TRPML3 agonist, TRPN1 ag)
CN1/C(=C\C=C2/SC(=S)N(CC(=O)O)C2=O)C(C)(C)c2ccccc21	TRPML3 agonist 12.1, OXTR agonist 110.6, V1aR counter 148.2, TRPN1 ag 41.4
CC(C)C[C@H]1CN=C(Nc2ccccc2)N1CCc1ccc(F)cc1	OXTR agonist 44, V1aR counter 59 (no result: TRPML3 agonist, TRPN1 ag)
COc1cc(/C=C/C(=O)OCC(=O)Nc2ccc([N+](=O)[O-])cc2)ccc1O	OXTR agonist 21, V1aR counter 30
CN(C)/C=C1\C=C2C(=O)c3ccccc3N2C1=O	TRPML3 agonist 357.4, OXTR agonist 436.2, V1aR counter 95.2, TRPN1 ag 729.2
Cc1ccc(C2C(C#N)=C(N)N(c3ncn[nH]3)C3=C2C(=O)CC(C)(C)C3)cc1 (configuration not stated)	none
COc1cccc(-c2c(C(=O)N/N=C/c3cccs3)nnn2-c2nonc2N)c1	OXTR agonist 21.4, V1aR counter 28.1 (no result: TRPML3 agonist, TRPN1 ag)
COc1cccc(CN2CC(C(=O)NCCN3CCOC3=O)CCC2=O)c1 (configuration not stated)	none (no result: TRPML3 agonist, TRPN1 ag)
c1ccc(CNc2ncnc3c2cnn3Cc2ccccc2)cc1	OXTR agonist 25, V1aR counter 21
O=C(Nc1ccc(Br)cc1)C1CCN(C(=O)c2ccco2)CC1	none (no result: TRPML3 agonist, TRPN1 ag)
CCOC(=O)C1CCN(C(c2cccnc2)c2c(NC(=O)c3ccco3)sc(C)c2C)CC1 (configuration not stated)	OXTR potentiator 12
CCOC(=O)C(NC(=O)c1ccccc1)=C(C)C	none
O=C(Nc1cccnc1)c1ccc(COc2cc(Cl)ccc2Cl)o1	none
O=C(c1ccc(Cl)cc1)n1c(NCc2ccccc2)n[nH]c1=S	none
Cc1ccc(NC(=O)C2CCC(CNC(=O)[C@@H]3Cc4ccccc4CN3)CC2)cc1 (some centres not stated)	none (no result: TRPML3 agonist, TRPN1 ag)
Cc1nnc(SCC(=O)NC2CCCCC2)[nH]c1=O	none (no result: TRPML3 agonist, TRPN1 ag)
O=C(NCC(=O)N1CCN(S(=O)(=O)c2ccccc2F)CC1)c1ccc2c(c1)OCO2	none (no result: TRPML3 agonist, TRPN1 ag)
COc1ccc(-n2c(SCC(=O)Nc3ccccc3)nc3c(c2=O)SCC3)cc1	none
CC(=O)[C@]1(O)Cc2c(O)c3c(c(O)c2[C@@H](O[C@H]2C[C@H](N)[C@H](O)[C@H](C)O2)C1)C(=O)c1ccccc1C3=O	OXTR agonist 77.3, V1aR counter 40.5 (no result: TRPML3 agonist, TRPN1 ag)
CCCc1cc(=O)[nH]c(SCC(=O)Nc2cc(S(=O)(=O)N(CC)c3ccccc3)ccc2Cl)n1	none (no result: TRPML3 agonist, TRPN1 ag)
CCC1Sc2ccc(S(=O)(=O)Nc3ccc(OC)c(OC)c3)cc2NC1=O (configuration not stated)	none (no result: TRPML3 agonist, TRPN1 ag)
COc1ccc2c3c(cccc13)C(=O)N(O)C2=O	none
Cc1ccc2nc(/C(C#N)=C/c3ccc(-c4ccccc4C(=O)O)o3)[nH]c2c1	OXTR agonist 39, V1aR counter 27 (no result: TRPML3 agonist, TRPN1 ag)
CCCCNc1ccc2c3c(cccc13)C(=O)N(CCCC)C2=O	TRPML3 agonist 154, TRPN1 ag 283 (no result: OXTR agonist, OXTR potentiator, V1aR counter)
CN1/C(=C/c2cccc[n+]2CCO)Sc2ccccc21	none (no result: TRPML3 agonist, TRPN1 ag)
C=CCn1c(SCC(=O)O)nc2sc(CC)cc2c1=O	none
CC(C)c1c(C(=O)N/N=C/c2ccc(C(F)(F)F)cc2)nnn1-c1nonc1N	OXTR agonist 66.0, V1aR counter 78.9 (no result: TRPML3 agonist, TRPN1 ag)
O=C(c1ccc(Cl)cc1)N(Cc1ccc(Br)cc1)N1C(=O)CCC1=O	none
O=C1c2cccc3c(O)ccc(c23)C(=O)N1Cc1ccccc1	TRPML3 agonist 120.4, OXTR agonist 302.2, V1aR counter 344.6, TRPN1 ag 146.2
COCc1cc(=O)[nH]c(/N=C(\N)Nc2ccccc2C)n1	none
COc1cccc2c1C(=O)c1c(O)c3c(c(O)c1C2=O)C[C@@](O)(C(=O)CO)C[C@@H]3O[C@H]1C[C@H](N)[C@H](O)[C@H](C)O1	OXTR agonist 25, V1aR counter 23, TRPN1 ag 27
Cc1ccc(S(=O)(=O)N(C)c2c(C)ccc(S(=O)(=O)N3CCN(C)CC3)c2C)cc1	none
CCc1ccc(Nc2n[n+](-c3ccccc3)c(-c3c(Cl)cccc3Cl)s2)cc1	OXTR agonist 47.5, V1aR counter 64.0 (no result: TRPML3 agonist, TRPN1 ag)
C#CCOCCOCCOCCNc1nc(N2CCN(C(=O)CCCCCCCCCCNC(=O)[C@H]([C@@H](C)CC)n3cc(CCCCN=C(N)N)nn3)CC2)nc(N2CCN(C(=O)CCCCCCCCCCNC(=O)[C@H](CO)n3cc(CCCCCN)nn3)CC2)n1	none (no result: TRPML3 agonist, TRPN1 ag)
Cc1ccc(C)c(Cn2nnc(C(=O)Nc3ccc4c(c3)OCCO4)c2N)c1	OXTR agonist 39.2, V1aR counter 29.4 (no result: TRPML3 agonist, TRPN1 ag)
O=C(NC1CCCC1)c1sc(=S)n2c1[nH]c(=O)c1ccccc12	none
CC(C)c1ccc(OCCCN2CCCC2)cc1	none (no result: TRPML3 agonist, TRPN1 ag)
Cc1nn(C)c(C)c1N1C(=O)c2cccc3c(N)ccc(c23)C1=O	TRPML3 agonist 93, OXTR agonist 108, V1aR counter 128, TRPN1 ag 131
CC(C)Cc1ccc(C(C)C(=O)OCC(=O)c2c[nH]c3ccccc23)cc1 (configuration not stated)	OXTR agonist 27.6, V1aR counter 23.0
CCCCCc1ccc(OCCCC[n+]2ccccc2)c(CCCCC)c1	none
CNC(=O)c1c(NC(=O)c2ccco2)sc2c1CCC2	none (no result: TRPML3 agonist, TRPN1 ag)
Cc1ccc(N(C(=O)c2csnn2)C(C(=O)NC2CCCC2)c2cccnc2)c(C)c1 (configuration not stated)	none (no result: TRPML3 agonist, TRPN1 ag)
Cc1ccc(NC(=O)c2ccccc2NS(=O)(=O)c2ccc(Cl)s2)cc1	TRPML3 agonist 13, TRPN1 ag 27
CCOc1ccc(C(=O)NNC(=O)CCNC(=O)c2ccc(Br)cc2)cc1OC	none (no result: TRPML3 agonist, TRPN1 ag)
COc1cccc(NC(=O)c2nnn(Cc3ccc(Br)cc3F)c2N)c1	OXTR agonist 27.4, V1aR counter 29.0
O=C(Nc1cc(S(=O)(=O)N2CCCCC2)ccc1Cl)c1ccccc1NS(=O)(=O)c1ccc(F)cc1	TRPML3 agonist 13.4, TRPN1 ag 19.4
CC(NC(=O)Nc1ccc([N+](=O)[O-])cc1)C(c1cccs1)N1CCCC1 (configuration not stated)	OXTR agonist 33, V1aR counter 55
O=C(Nc1ccc(C(=O)NCCCN2CCN(c3ccc(F)cc3)CC2)cc1)C1=CSCCO1	OXTR agonist 29, V1aR counter 26 (no result: TRPML3 agonist, TRPN1 ag)
